Activity calls are given as the source filed them. The rule behind the calls is not given here.
What was measured:
[1] = target: Calcium/calmodulin-dependent protein kinase type 1 (Homo sapiens) (UniProt Q14012); assay: Inhibition of recombinant human CaMK1 (2 to end residues) at 10 uM using calmodulin as substrate measured after 40 mins in presence of [gamma33P]ATP by scintillation counting method
[2] = target: Mitogen-activated protein kinase 1 (Mus musculus) (UniProt P63085); assay: Inhibition of mouse MAPK2 at 10 uM
[3] = species on record: Mus musculus; assay: Inhibition of recombinant full-length mouse PI3K p110alpha/p85alpha at 10 uM using phosphatidylinositol-4, 5-bisphosphate as substrate measured after 40 mins by HTRF assay
[4] = tested on: Hepatocyte growth factor receptor (Homo sapiens), P08581 [D1228N]; assay: Inhibition of recombinant human MET A1209G/V1290L/D1246N mutant (974 to end residues) at 10 uM using KKKGQEEEYVFIE as substrate measured after 40 mins in presence of [gamma33P]ATP by scintillation counting method
[5] = tested on: Tyrosine-protein kinase ABL1 (Homo sapiens), P00519 [T315I]; assay: Inhibition of recombinant human ABL T315I mutant (27 to end residues) at 10 uM using EAIYAAPFAKKK as substrate measured after 40 mins in presence of [gamma33P]ATP by scintillation counting method
[6] = target: Ribosomal protein S6 kinase alpha-5 (Homo sapiens) (UniProt O75582); assay: Inhibition of recombinant human MSK1 (2 to end residues) at 10 uM using GRPRTSSFAEGKK as substrate measured after 40 mins in presence of [gamma33P]ATP by scintillation counting method
[7] = target: Serine/threonine-protein kinase ICK (Homo sapiens) (UniProt Q9UPZ9); assay: Inhibition of recombinant human ICK (1 to 312 residues) at 10 uM using RRRFRPASPLRGPPK as substrate measured after 40 mins in presence of [gamma33P]ATP by scintillation counting method
[8] = target: Serine/threonine-protein kinase PAK 4 (Homo sapiens) (UniProt O96013); assay: Inhibition of recombinant human PAK4 (295 to end residues) at 10 uM using myelin basic protein as substrate measured after 40 mins in presence of [gamma33P]ATP by scintillation counting method
[9] = target: Vascular endothelial growth factor receptor 2 (Homo sapiens) (UniProt P35968); assay: Inhibition of recombinant human KDR (790 to end residues) at 10 uM using myelin basic protein substrate measured after 40 mins in presence of [gamma33P]ATP by scintillation counting method
[10] = tested on: Tyrosine-protein kinase BTK (Homo sapiens), Q06187 [R28H]; assay: Inhibition of full-length recombinant human BTK R28H mutant at 10 uM using LSNLYHQGKFLQTFCGSPLYRRR as substrate measured after 40 mins in presence of [gamma33P]ATP by scintillation counting method
In short: (§1)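 Kinase panel of 422 kinases screened by Eurofins KinaseProfiler at a single test-compound concentration of 10 µM.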

[11] = target: Receptor-interacting serine/threonine-protein kinase 2 (Homo sapiens) (UniProt O43353); assay: Inhibition of human RIPK2 (1 to 299 residues) using myelin basic protein as substrate measured after 120 mins in presence of [gamma33P]ATP by scintillation counting method; in short: as §1
[12] = target: Serine/threonine-protein kinase SIK3 (Homo sapiens) (UniProt Q9Y2K2); assay: Inhibition of human SIK3 (1 to 307 residues) using KKKVSRSGLYRSPSMPENLNRPR as substrate measured after 40 mins in presence of [gamma33P]ATP by scintillation counting method; in short: as §1
[13] = target: Ribosomal protein S6 kinase alpha-4 (Homo sapiens) (UniProt O75676); assay: Inhibition of recombinant human MSK2 (2 to end residues) at 10 uM using GRPRTSSFAEGKK as substrate measured after 40 mins in presence of [gamma33P]ATP by scintillation counting method
[14] = target: Serine/threonine-protein kinase 4 (Homo sapiens) (UniProt Q13043); assay: Inhibition of recombinant full-length human MST1 at 10 uM using KKSRGDYMTMQIG as substrate measured after 40 mins in presence of [gamma33P]ATP by scintillation counting method
[15] = target: Transcription intermediary factor 1-alpha (Homo sapiens) (UniProt O15164); assay: Binding affinity to human N-terminal His-tagged TRIM24 assessed as change in melting temperature at 10 uM by SYPRO orange dye-based fluorescence assay
In short: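 Thermal shift with His-tagged human bromodomain at 2 μM final in 10 mM HEPES pH 7.5, 500 mM NaCl. Compound at 10 μM final with 0.1% DMSO; SYPRO Orange at 1:1000. Equilibrated 3 min at 25 °C, then heated from 25 to 95 °C at 1 °C/min. Melting temperature shift taken from fluorescence; at least duplicate.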

[16] = target: ATPase family AAA domain-containing protein 2B (Homo sapiens) (UniProt Q9ULI0); assay: Binding affinity to human partial length ATAD2B (Q955 to R1082 residues) expressed in bacterial expression system at 1 uM by BROMOscan assay
In short: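 BROMOscan bromodomain cross-screen run by an outside service, compound at 1 µM against 32 recombinant bromodomains. Binding given as percent of control.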

[17] = target: 5'-AMP-activated protein kinase catalytic subunit alpha-2 (Homo sapiens) (UniProt P54646); assay: Inhibition of recombinant full-length human AMPKalpha2 at 10 uM using AMARAASAAALARRR as substrate measured after 40 mins in presence of [gamma33P]ATP by scintillation counting method
[18] = tested on: Serine/threonine-protein kinase Chk2 (Homo sapiens), O96017 [I157T]; assay: Inhibition of recombinant human CHK2 I157T mutant (5 to end residues) at 10 uM using KKKVSRSGLYRSPSMPENLNRPR as substrate measured after 40 mins in presence of [gamma33P]ATP by scintillation counting method
[19] = tested on: Hepatocyte growth factor receptor (Homo sapiens), P08581 [Y1230C]; assay: Inhibition of recombinant human MET A1209G/V1290L/Y1248C mutant (974 to end residues) at 10 uM using KKKGQEEEYVFIE as substrate measured after 40 mins in presence of [gamma33P]ATP by scintillation counting method
[20] = target: Tyrosine-protein kinase TXK (Homo sapiens) (UniProt P42681); assay: Inhibition of human Txk (256 to end residues) using GEEPLYWSFPAKKK as substrate measured after 40 mins in presence of [gamma33P]ATP by scintillation counting method
[21] = target: Serine/threonine-protein kinase 17A (Homo sapiens) (UniProt Q9UEE5); assay: Inhibition of recombinant full-length human DRAK1 at 10 uM using KKLNRTLSFAEPG as substrate measured after 40 mins in presence of [gamma33P]ATP by scintillation counting method
[22] = target: Serine/threonine-protein kinase MRCK alpha (Homo sapiens) (UniProt Q5VT25); assay: Inhibition of recombinant human MRCKalpha (1 to 473 residues) at 10 uM using KKRNRTLTV as substrate measured after 40 mins in presence of [gamma33P]ATP by scintillation counting method
Sequence of Serine/threonine-protein kinase MRCK alpha (Homo sapiens) (Q5VT25 whole entry, the tested form may be a part): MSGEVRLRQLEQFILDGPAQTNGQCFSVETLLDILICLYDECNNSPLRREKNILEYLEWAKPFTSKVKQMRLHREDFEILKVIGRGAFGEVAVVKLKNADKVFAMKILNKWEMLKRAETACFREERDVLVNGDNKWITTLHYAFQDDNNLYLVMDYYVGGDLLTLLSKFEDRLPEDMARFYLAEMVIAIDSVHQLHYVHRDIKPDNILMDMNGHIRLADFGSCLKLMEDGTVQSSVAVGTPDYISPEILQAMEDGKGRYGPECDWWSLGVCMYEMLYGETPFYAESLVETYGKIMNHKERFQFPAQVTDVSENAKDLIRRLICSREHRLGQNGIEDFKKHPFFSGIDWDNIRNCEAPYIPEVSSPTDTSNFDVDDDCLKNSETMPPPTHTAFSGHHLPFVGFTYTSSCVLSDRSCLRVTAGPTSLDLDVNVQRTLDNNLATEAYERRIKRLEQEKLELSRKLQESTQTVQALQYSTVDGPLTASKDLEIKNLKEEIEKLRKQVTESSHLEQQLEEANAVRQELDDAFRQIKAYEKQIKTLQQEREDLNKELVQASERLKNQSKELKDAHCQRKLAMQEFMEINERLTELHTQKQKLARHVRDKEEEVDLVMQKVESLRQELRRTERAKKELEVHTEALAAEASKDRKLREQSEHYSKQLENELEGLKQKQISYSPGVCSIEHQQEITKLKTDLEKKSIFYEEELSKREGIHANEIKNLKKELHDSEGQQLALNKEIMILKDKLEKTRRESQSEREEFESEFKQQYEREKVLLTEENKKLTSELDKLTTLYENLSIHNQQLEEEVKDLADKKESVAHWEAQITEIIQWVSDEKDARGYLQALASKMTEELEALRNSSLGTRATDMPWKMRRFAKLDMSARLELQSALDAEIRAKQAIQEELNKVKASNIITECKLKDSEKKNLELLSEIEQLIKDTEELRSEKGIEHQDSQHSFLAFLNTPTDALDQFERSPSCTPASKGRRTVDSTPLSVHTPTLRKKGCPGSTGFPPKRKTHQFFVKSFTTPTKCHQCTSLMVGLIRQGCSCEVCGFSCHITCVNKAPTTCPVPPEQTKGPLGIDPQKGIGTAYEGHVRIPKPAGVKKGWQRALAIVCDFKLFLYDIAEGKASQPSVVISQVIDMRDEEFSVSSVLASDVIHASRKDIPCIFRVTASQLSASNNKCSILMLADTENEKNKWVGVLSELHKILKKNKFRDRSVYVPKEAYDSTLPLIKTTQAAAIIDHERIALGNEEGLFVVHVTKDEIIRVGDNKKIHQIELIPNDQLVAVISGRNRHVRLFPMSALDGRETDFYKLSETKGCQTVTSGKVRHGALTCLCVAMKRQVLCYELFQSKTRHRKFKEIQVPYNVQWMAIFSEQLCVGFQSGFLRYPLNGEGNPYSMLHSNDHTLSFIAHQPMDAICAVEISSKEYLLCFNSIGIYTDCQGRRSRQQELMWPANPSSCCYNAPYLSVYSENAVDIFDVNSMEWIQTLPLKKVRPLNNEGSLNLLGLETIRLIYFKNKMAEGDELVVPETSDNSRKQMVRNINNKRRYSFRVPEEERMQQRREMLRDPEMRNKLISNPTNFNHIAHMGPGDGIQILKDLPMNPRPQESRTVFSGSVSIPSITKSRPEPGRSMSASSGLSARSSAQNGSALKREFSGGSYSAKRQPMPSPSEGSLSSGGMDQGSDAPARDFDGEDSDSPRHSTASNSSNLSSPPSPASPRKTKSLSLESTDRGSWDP

Sequence of 5'-AMP-activated protein kinase catalytic subunit alpha-2 (Homo sapiens) (P54646 whole entry, looked up): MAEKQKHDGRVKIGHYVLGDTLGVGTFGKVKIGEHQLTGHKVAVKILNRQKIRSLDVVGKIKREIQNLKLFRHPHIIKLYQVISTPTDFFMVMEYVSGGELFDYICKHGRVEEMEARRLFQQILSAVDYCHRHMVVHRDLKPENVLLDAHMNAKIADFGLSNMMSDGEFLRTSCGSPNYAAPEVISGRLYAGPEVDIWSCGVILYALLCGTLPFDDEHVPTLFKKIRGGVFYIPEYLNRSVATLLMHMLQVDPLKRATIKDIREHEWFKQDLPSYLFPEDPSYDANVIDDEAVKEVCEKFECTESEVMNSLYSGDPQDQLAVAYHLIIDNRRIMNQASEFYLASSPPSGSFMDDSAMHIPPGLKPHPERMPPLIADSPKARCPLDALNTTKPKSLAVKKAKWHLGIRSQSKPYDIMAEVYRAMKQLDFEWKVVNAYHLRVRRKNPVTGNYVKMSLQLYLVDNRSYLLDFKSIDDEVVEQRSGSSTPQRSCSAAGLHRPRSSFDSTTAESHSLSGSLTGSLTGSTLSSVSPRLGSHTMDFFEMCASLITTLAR
Sequence of Serine/threonine-protein kinase ICK (Homo sapiens) (Q9UPZ9 whole entry, the tested form may be a part): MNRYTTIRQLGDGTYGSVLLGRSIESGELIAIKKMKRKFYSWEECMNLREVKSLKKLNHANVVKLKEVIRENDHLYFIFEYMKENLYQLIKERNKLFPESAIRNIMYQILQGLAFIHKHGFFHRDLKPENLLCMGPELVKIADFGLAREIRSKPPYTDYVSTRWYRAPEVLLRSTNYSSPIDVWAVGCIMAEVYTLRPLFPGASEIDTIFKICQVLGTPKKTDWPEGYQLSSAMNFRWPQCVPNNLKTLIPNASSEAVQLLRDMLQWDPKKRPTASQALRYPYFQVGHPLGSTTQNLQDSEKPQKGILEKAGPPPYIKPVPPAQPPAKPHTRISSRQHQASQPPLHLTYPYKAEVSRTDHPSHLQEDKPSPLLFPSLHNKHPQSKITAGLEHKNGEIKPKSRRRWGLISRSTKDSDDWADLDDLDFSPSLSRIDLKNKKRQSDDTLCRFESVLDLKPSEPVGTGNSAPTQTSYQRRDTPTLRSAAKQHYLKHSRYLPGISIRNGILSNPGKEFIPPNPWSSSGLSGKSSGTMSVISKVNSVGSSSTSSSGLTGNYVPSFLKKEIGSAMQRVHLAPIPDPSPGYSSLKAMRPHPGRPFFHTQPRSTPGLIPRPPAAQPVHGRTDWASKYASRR
Sequence of ATPase family AAA domain-containing protein 2B (Homo sapiens) (Q9ULI0 whole entry, the tested form may be a part): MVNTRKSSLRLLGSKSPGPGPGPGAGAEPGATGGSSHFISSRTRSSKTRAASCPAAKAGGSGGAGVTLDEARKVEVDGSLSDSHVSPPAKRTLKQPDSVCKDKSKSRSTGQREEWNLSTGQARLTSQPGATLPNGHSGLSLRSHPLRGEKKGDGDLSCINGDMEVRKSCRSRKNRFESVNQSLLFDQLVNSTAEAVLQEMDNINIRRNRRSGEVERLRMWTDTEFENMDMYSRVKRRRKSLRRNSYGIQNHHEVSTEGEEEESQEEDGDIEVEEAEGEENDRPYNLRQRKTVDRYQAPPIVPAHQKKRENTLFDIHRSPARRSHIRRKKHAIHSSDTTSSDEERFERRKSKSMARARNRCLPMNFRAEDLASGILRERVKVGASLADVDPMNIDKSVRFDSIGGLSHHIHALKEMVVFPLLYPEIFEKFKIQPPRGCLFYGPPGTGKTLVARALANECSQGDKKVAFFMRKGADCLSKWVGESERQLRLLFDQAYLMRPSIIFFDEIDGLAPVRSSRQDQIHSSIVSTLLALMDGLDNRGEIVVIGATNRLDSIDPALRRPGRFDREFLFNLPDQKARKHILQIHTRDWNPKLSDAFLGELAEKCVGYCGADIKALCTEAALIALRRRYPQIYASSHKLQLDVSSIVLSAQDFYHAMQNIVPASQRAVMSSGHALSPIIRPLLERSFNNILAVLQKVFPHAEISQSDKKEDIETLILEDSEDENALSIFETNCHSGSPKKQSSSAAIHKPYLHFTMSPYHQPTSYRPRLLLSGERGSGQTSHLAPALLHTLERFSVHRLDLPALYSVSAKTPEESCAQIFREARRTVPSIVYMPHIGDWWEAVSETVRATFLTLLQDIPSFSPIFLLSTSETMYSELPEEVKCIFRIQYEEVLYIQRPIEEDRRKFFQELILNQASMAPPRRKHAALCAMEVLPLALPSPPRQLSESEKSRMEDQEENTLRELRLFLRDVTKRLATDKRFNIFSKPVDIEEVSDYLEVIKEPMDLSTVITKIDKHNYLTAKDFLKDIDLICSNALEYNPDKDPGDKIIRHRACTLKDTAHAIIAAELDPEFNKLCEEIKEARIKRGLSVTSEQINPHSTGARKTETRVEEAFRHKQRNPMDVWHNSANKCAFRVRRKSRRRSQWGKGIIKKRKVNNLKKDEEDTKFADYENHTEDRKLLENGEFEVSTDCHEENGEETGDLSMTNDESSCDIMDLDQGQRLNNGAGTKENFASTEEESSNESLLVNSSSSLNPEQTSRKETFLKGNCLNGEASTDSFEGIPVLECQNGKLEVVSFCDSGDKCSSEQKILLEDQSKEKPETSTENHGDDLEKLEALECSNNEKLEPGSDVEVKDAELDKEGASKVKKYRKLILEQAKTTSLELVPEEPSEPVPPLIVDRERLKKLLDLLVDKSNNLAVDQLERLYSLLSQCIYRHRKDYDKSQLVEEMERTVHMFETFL
Sequence of Serine/threonine-protein kinase 17A (Homo sapiens) (Q9UEE5 whole entry, the tested form may be a part): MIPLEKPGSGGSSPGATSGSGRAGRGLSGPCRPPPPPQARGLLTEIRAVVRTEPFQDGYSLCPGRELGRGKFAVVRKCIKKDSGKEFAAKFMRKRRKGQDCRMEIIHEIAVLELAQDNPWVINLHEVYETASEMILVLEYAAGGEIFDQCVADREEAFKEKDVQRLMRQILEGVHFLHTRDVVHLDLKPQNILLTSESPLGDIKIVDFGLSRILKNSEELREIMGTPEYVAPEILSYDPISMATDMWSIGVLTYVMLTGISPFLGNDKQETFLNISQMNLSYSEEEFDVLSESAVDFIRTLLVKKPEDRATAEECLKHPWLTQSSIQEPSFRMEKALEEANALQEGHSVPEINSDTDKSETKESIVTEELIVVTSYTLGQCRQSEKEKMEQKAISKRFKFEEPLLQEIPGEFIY

## CN1C[C@H](Nc2nc3cc[nH]c3c(=O)n2C)C[C@H](c2ccc3c(c2)OCCO3)C1
[1]
  inhibition: inactive
[2]
  inhibition: inactive
[3]
  inhibition: inactive
[4]
  inhibition: inactive
[5]
  inhibition: inactive
[6]
  inhibition: inactive
[7]
  inhibition: inactive
[8]
  inhibition: inactive
[9]
  inhibition: inactive
[10]
  inhibition: inactive
[11]
  inhibition: inactive
[12]
  inhibition: inactive
[13]
  inhibition: inactive
[14]
  inhibition: inactive
[15]
  ΔTm: -0.3 °C
[16]
  Activity: inactive
[17]
  inhibition: inactive
[18]
  inhibition: inactive
[19]
  inhibition: inactive
[20]
  inhibition: inactive
[21]
  inhibition: inactive
[22]
  inhibition: inactive
